15 compounds from ChEMBL document CHEMBL1154881, “Synthesis and antimicrobial activities of novel 1,5-diaryl pyrazoles” (2010) can be followed below.

≈ marks a conversion by molar mass, not a printed value.

In general, MIC refers to the least concentration at which growth counts as inhibited. Low values mean greater potency, high ones weaker potency.

Assay [1] relates to Klebsiella pneumoniae. Put plainly: Antibacterial activity against Klebsiella pneumoniae after 24 hrs by disk diffusion method. The format is functional. The procedure, abridged: (§1)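 Disc diffusion, each concentration tested in triplicate on nutrient agar seeded separately with fresh bacteria. Incubation 37 °C, 24 h. Solvent and growth controls included. Zones of inhibition recorded. The K. pneumoniae strain was recultured.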

Assay [2] relates to Talaromyces marneffei. The experiment in a line: Antifungal activity against Penicillium marneffei after 3 to 4 days by serial plate dilution method. The format is functional. The procedure, abridged:
(§2)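 Sabouraud's agar (peptone 1 g, D-glucose 4 g, agar 2 g per 100 ml water, pH 5.7) plates were lawned with spore suspension (a loopful in 3 ml normal saline) and dried 1 h at 37 °C. Wells were punched and filled with compound in DMSO at 10–50 mg/ml, with a DMSO control. Plates in triplicate, 37 °C for 3–4 days.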

In assay [3] the test system is Staphylococcus aureus. The experiment in a line: Antibacterial activity against Staphylococcus aureus ATTC 25923 after 24 hrs by disk diffusion method. The format is functional. The procedure, abridged: as §1
On the technique in general: A growth-free zone around the sample is the usual read-out of agar diffusion tests.

The subject of assay [4] is Aspergillus fumigatus. The experiment in a line: Antifungal activity against Aspergillus fumigatus NCIM 902 after 3 to 4 days by serial plate dilution method. The format is functional. The procedure, abridged:
as §2

In assay [5] the test system is Trichophyton mentagrophytes. Put plainly: Antifungal activity against Trichophyton mentagrophytes at 10 to 50 ug/ml after 3 to 4 days. The format is functional.
Assay [6] concerns Aspergillus flavus. Put plainly: Antifungal activity against Aspergillus flavus NCIM 524 after 3 to 4 days by serial plate dilution method. The format is functional. The procedure, abridged:
as §2

In assay [7] the test system is Talaromyces marneffei. Put plainly: Antifungal activity against Penicillium marneffei at 10 to 50 ug/ml after 3 to 4 days. In kind it is functional.
Assay [8] deals with Escherichia coli. Put plainly: Antibacterial activity against Escherichia coli ATTC 25922 after 24 hrs by broth dilution method. In kind it is functional. To be noted: ATTC 25922, 24 h.
In assay [9] the test system is Klebsiella pneumoniae. Put plainly: Antibacterial activity against Klebsiella pneumoniae after 24 hrs by […].
In assay [10] the test system is Escherichia coli. Put plainly: Antibacterial activity against Escherichia coli ATTC 25922 after 24 hrs by disk diffusion method. The format is functional. The procedure, abridged:
as §1

Assay [11] deals with Trichophyton mentagrophytes. Put plainly: Antifungal activity against Trichophyton mentagrophytes after 3 to 4 days by serial plate dilution method. In kind it is functional. The procedure, abridged: as §2
In assay [12] the test system is Pseudomonas aeruginosa. Put plainly: Antibacterial activity against Pseudomonas aeruginosa ATTC 27853 after 24 hrs by disk diffusion method. The format is functional. The procedure, abridged: as §1
Assay [13] relates to Staphylococcus aureus. Put plainly: Antibacterial activity against Staphylococcus aureus ATTC 25923 after 24 hrs by broth dilution method. To be noted: ATTC 25923, 24 h. The format is functional. (In general: Broth dilution looks for growth in wells or tubes with falling amounts of substance.)

In the case of `Cc1nc(-c2cc(-c3ccc(Cl)cc3)n(-c3ccc(F)cc3)n2)sc1C(=O)NNC(=O)NC(=O)c1ccc(C(F)(F)F)cc1`, the “inhibition zone (IZ)” value in assay [1] is recorded as 19 mm; in [2], 22 mm; in assay [3], 19 mm; in assay [4] it was 25 mm; in assay [6], under 10 mm; in [10], 20 mm. For the same compound, the figures for the “inhibition zone (IZ)” value in assay [11] and in assay [12] were 17 mm and under 10 mm, respectively. Moreover, the MIC was determined as 12.5 µg/mL (≈ 19.4 µM) in assay [5]; 12.5 µg/mL (≈ 19.4 µM) in [7]; 12.5 µg/mL (≈ 19.4 µM) in assay [8]; 50 µg/mL (≈ 77.8 µM) in assay [9]; 12.5 µg/mL (≈ 19.4 µM) in [13].

For the compound `Cc1nc(-c2cc(-c3ccc(Cl)cc3)n(-c3ccc(F)cc3)n2)sc1C(=O)NNC(=S)NC(=O)c1ccccc1`, the “inhibition zone (IZ)” value in assay [1], in assay [2], in [3], in assay [4], in assay [6] and in assay [10] was under 10 mm each time. Also, the “inhibition zone (IZ)” value in assay [11] and in [12] was under 10 mm in each case.

On to `C=CCNC(=O)NNC(=O)c1sc(-c2cc(-c3ccc(Cl)cc3)n(-c3ccc(F)cc3)n2)nc1C`, for which the “inhibition zone (IZ)” value was 21 mm in assay [1]; 21 mm in assay [2]; 21 mm in assay [3]; 23 mm in [4]; 21 mm in assay [6]; 22 mm in [10]. In addition, the “inhibition zone (IZ)” value in assay [11] was 19 mm; in assay [12], under 10 mm. Also, the MIC in assay [5], in [7], in assay [8] and in assay [13] was 12.5 µg/mL (≈ 24.5 µM) each time.

Turning to `CCCCCC(=O)N1CCN(C(=O)c2cc(-c3ccc(Cl)cc3)n(-c3ccc(F)cc3)n2)CC1`, the “inhibition zone (IZ)” value in assay [1] is on record as 21 mm; in assay [2], 19 mm; in assay [3], 18 mm; in assay [4], 28 mm; in assay [6], under 10 mm; in assay [10] it was 18 mm. The results for the “inhibition zone (IZ)” value in assay [11] and in assay [12] were 20 mm and under 10 mm, respectively. For the same compound, the MIC in assay [5], in [7], in assay [8] and in [13] was 12.5 µg/mL (≈ 25.9 µM) each time.

For `Fc1ccc(-n2nc(-c3nc(-c4ccc(Cl)cc4)cs3)cc2-c2ccc(Cl)cc2)cc1`, the “inhibition zone (IZ)” value in assay [1] is on record as 17 mm; in [2], under 10 mm; in [3] it was under 10 mm; in [4], under 10 mm; in assay [6], under 10 mm; in assay [10], 21 mm. Further, the “inhibition zone (IZ)” value stood at 19 mm in assay [11] and 16 mm in assay [12]. In addition, 12.5 µg/mL (≈ 26.8 µM) was the least that counted as inhibitory in assay [8] (MIC).

With `Cc1nc(-c2cc(-c3ccc(Cl)cc3)n(-c3ccc(F)cc3)n2)sc1C(=O)NN`, the “inhibition zone (IZ)” value in assay [1] is on record as 19 mm; in [2], 20 mm; in assay [3], 20 mm; in assay [4], 19 mm; in assay [6] it was under 10 mm; in assay [10] it was 18 mm. Besides, the “inhibition zone (IZ)” value in [11] and in [12] was 19 mm each time. Besides, the MIC in [5] turned out to be 12.5 µg/mL (≈ 29.2 µM); in [7] it was 12.5 µg/mL (≈ 29.2 µM); in [8] it was 12.5 µg/mL (≈ 29.2 µM); in [9] it was 50 µg/mL (≈ 117 µM); in assay [13], 12.5 µg/mL (≈ 29.2 µM).

As to `Cc1nc(-c2cc(-c3ccc(Cl)cc3)n(-c3ccc(F)cc3)n2)sc1-c1n[nH]c(=O)o1`, the “inhibition zone (IZ)” value in [1], in assay [2], in assay [3], in [4], in assay [6] and in assay [10] was under 10 mm each time. Also, the “inhibition zone (IZ)” value in assay [11] and in [12] was under 10 mm throughout.

Consider `C=CCNC(=O)N1CCN(C(=O)c2cc(-c3ccc(Cl)cc3)n(-c3ccc(F)cc3)n2)CC1`, for which the “inhibition zone (IZ)” value in assay [1] was determined as 19 mm; in assay [2], 24 mm; in assay [3], 20 mm; in assay [4], 16 mm; in [6], 19 mm; in [10], 19 mm. For the same compound, the “inhibition zone (IZ)” value in [11] is given as 22 mm; in assay [12] it was 19 mm. Besides, the MIC in [5] is 12.5 µg/mL (≈ 26.7 µM); in [7] it was 12.5 µg/mL (≈ 26.7 µM); in assay [8] it was 12.5 µg/mL (≈ 26.7 µM); in [9] it was 50 µg/mL (≈ 107 µM); in assay [13], 12.5 µg/mL (≈ 26.7 µM).

As to `Cc1nc(NC(=O)c2cc(-c3ccc(Cl)cc3)n(-c3ccc(F)cc3)n2)sc1C(=O)O`, the “inhibition zone (IZ)” value in assay [1], in [2], in assay [3], in assay [4], in assay [6] and in assay [10] was under 10 mm in each case. Besides, the “inhibition zone (IZ)” value in assay [11] and in assay [12] was under 10 mm in each case.

Consider `O=C(c1cc(-c2ccc(Cl)cc2)n(-c2ccc(F)cc2)n1)N1CCN(C(=O)C2CC2)CC1`, for which the “inhibition zone (IZ)” value in [1] amounted to 19 mm; in assay [2], 21 mm; in [3], 20 mm; in assay [4], 22 mm; in assay [6], 24 mm; in [10], 20 mm. Also, the “inhibition zone (IZ)” value in assay [11] was 20 mm; in assay [12], 17 mm. Further, the MIC in assay [5], in assay [7], in assay [8], in assay [9] and in [13] was 12.5 µg/mL (≈ 27.6 µM) each time.

For `O=C(Nc1ccc(Cl)nc1)c1cc(-c2ccc(Cl)cc2)n(-c2ccc(F)cc2)n1`, the “inhibition zone (IZ)” value in [1], in assay [2], in assay [3], in assay [4], in [6] and in assay [10] was under 10 mm each time. For the same compound, the “inhibition zone (IZ)” value in assay [11] and in assay [12] was under 10 mm each time.

`CCOC(=O)c1sc(NC(=O)c2cc(-c3ccc(Cl)cc3)n(-c3ccc(F)cc3)n2)nc1C`: the “inhibition zone (IZ)” value in assay [1], in assay [2], in assay [3], in assay [4], in assay [6] and in assay [10] was under 10 mm throughout. The “inhibition zone (IZ)” value in assay [11] and in [12] was under 10 mm in each case.

On to `CCNC(=O)N1CCN(C(=O)c2cc(-c3ccc(Cl)cc3)n(-c3ccc(F)cc3)n2)CC1`, for which the “inhibition zone (IZ)” value in assay [1] is 17 mm; in [2], 19 mm; in assay [3], 18 mm; in [4], 18 mm; in assay [6], 17 mm; in assay [10] it was 19 mm. In addition, the results for the “inhibition zone (IZ)” value in assay [11] and in assay [12] were 24 mm and under 10 mm, respectively. In addition, the MIC worked out at 12.5 µg/mL (≈ 27.4 µM) in assay [5]; 12.5 µg/mL (≈ 27.4 µM) in assay [7]; 12.5 µg/mL (≈ 27.4 µM) in assay [8]; 50 µg/mL (≈ 110 µM) in assay [9]; 12.5 µg/mL (≈ 27.4 µM) in assay [13].

For the compound `N#Cc1ccc(NC(=O)N2CCN(C(=O)c3cc(-c4ccc(Cl)cc4)n(-c4ccc(F)cc4)n3)CC2)cc1`, the “inhibition zone (IZ)” value was 19 mm in assay [1]; 23 mm in [2]; 21 mm in assay [3]; 24 mm in assay [4]; under 10 mm in assay [6]; 19 mm in assay [10]. The “inhibition zone (IZ)” value in assay [11] is reported as 21 mm; in assay [12], under 10 mm. Further, the MIC in assay [5], in assay [7], in [8] and in assay [13] was 12.5 µg/mL (≈ 23.6 µM) each time.

`Cc1cc(C2CCCCC2)n(O)c(=O)c1.NCCO` [CICLOPIROX OLAMINE]: the “inhibition zone (IZ)” value is given as 23 mm in [2], 26 mm in [4], 27 mm in assay [6] and 27 mm in assay [11]. Besides, the MIC in assay [5] was 3.12 µg/mL; in assay [7], 6.25 µg/mL.
